Here are results for one molecule from ChEMBL document CHEMBL3853307, “Anti-inflammatory Effect of Methyl Gallate on Experimental Arthritis: Inhibition of Neutrophil Recruitment, Production of Inflammatory Mediators, and Activation of Macrophages” (J Nat Prod, 2016).

Experiment [1] relates to Mus musculus. As to the kind of experiment: Antiinflammatory activity in C57BL/6 mouse assessed as inhibition of zymosan-induced PGE2 production in cell-free supernatant of knee joint synovial washes at 10 mg/kg, ip administered 1 hr prior to zymosan challenge measured at 6 to 24 hrs by immunosorbent assay. The class given is functional, organism-based. In short, it runs like this:
(§1)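 Male C57BL/6 mice (18−22 g), fasted overnight, dosed orally (in filtered water, 200 μL) or i.p. 1 h before i.a. zymosan (500 μg in 25 μL saline) into left knee; contralateral knee got vehicle. Synovial cavity washed twice with 150 μL PBS/10 mM EDTA at 6 and 24 h; washes spun 400g 10 min, 4 °C. Cytokines measured by sandwich ELISA, LTB4/PGE2 by EIA (pg/mL); six mice/group, two experiments.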

In the next experiment the test system is Neutrophil. Kind of experiment: Antiinflammatory activity in C57BL/6 mouse neutrophils assessed as inhibition of CXCL1/KC-induced neutrophil chemotaxis at 50 nM preincubated for 1 hr followed by CXCL1/KC-induction measured after 1 hr by Wright-Giemsa staining-based light microscopic method. The class given is functional, cell-based. In short, it runs like this: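 Bone marrow neutrophils from C57BL/6 femurs, purified on a 65%/72% Percoll gradient (~85−90% purity). 10^5 cells preincubated 1 h with compound or medium, then placed in a 48-well Boyden chamber over CXCL-1/KC (250 nM) across a 5 μm polycarbonate filter, 60 min at 37 °C, 5% CO2. Filter Wright-Giemsa stained; migrated cells counted in 15 fields; quadruplicate wells.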

Experiment [2] concerns J774.A1. As to the kind of experiment: Antiinflammatory activity in mouse J774A.1 cells assessed as inhibition of zymosan and IFNgamma-induced nitric oxide production at 1 uM preincubated for 1 hr followed by zymosan and IFNgamma addition measured after 24 hrs by colorimetric Griess test. The class given is functional, cell-based. In short, it runs like this: (§2)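 J774A.1 macrophages (1 × 10^5/well, RPMI/10% FBS) adhered 24 h, preincubated 1 h with compound (0.1−10 μM) or dexamethasone (1 μM), then stimulated with zymosan (10 μg per 10^5 cells) and/or IFN-γ (25 U/mL) for 24 h. Supernatant IL-6 by sandwich ELISA; nitrite by Griess reaction at 540 nm. Quadruplicate wells, two experiments.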
In general terms: Nitrite, measured by Griess reagent, commonly stands in for NO production.

Experiment [3] concerns Mus musculus. As to the kind of experiment: Antiinflammatory activity in C57BL/6 mouse assessed as inhibition of zymosan-induced CXCL1/KC production in cell-free supernatant of knee joint synovial washes at 10 mg/kg, ip administered 1 hr prior to zymosan challenge measured at 6 to 24 hrs by sandwich ELISA method. The class given is functional, organism-based. In a few lines:
as §1
For orientation: ELISA stands for enzyme-linked immunosorbent assay.

For experiment [4], the system named is Mus musculus. Kind of experiment: Antiinflammatory activity in C57BL/6 mouse assessed as inhibition of zymosan-induced knee joint edema formation at 10 mg/kg, ip administered 1 hr prior to zymosan challenge measured at 24 hrs relative to control. The conditions noted are these: C57BL/6, Knee joint. The class given is functional. In a few lines:
(§3)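 Male C57BL/6 mice, fasted overnight, dosed orally (vehicle saline/water, 200 μL) or i.p. 1 h before zymosan (500 μg in 25 μL saline, i.a., left knee). Knee swelling measured as change in transverse diameter from basal by digital caliper (mm). Synovial washes (PBS/EDTA) counted on a particle counter; differentials from May-Grünwald-Giemsa cytospins, cells ×10^5/cavity. Sampled at 6 and/or 24 h; seven mice/group.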

Experiment [5] concerns Mus musculus. As to the kind of experiment: Antiinflammatory activity in C57BL/6 mouse assessed as inhibition of zymosan-induced knee joint edema formation at 10 mg/kg, ip administered 1 hr prior to zymosan challenge measured at 6 hrs relative to control. It counts as functional. The conditions noted are these: C57BL/6, Knee joint. In a few lines:
as §3

Experiment [6] concerns Mus musculus. Kind of experiment: Antiinflammatory activity in C57BL/6 mouse assessed as inhibition of zymosan-induced LTB4 production in cell-free supernatant of knee joint synovial washes at 10 mg/kg, ip administered 1 hr prior to zymosan challenge measured at 6 to 24 hrs by immunosorbent assay. It counts as functional, organism-based. In short, it runs like this:
as §1

Experiment [7] deals with Mus musculus. As to the kind of experiment: Antiinflammatory activity in C57BL/6 mouse assessed as inhibition of zymosan-induced infiltration of inflammatory cells into synovial tissue at 10 mg/kg, ip administered 1 hr prior to zymosan challenge measured at 6 to 24 hrs by hematoxylin and eosin staining-based optical microscopy. It counts as functional, organism-based. In a few lines:
(§4)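 Mice dosed orally or i.p. 1 h before i.a. zymosan (500 μg/cavity) or saline. Whole knees taken at 6 and 24 h from six mice, fixed in 10% formalin 48 h, decalcified in 10% EDTA/PBS 1−2 weeks, paraffin-embedded. 5 μm sections H&E-stained and examined by light microscopy. Parameter scores summed into an arthritis index; means ± SEM, two experiments.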

Experiment [8] deals with J774.A1. Kind of experiment: Antiinflammatory activity in mouse J774A.1 cells assessed as inhibition of zymosan and IFNgamma-induced IL6 production in cell-free supernatant at 1 uM preincubated for 1 hr followed by zymosan and IFNgamma addition measured after 24 hrs by sandwich ELISA. It counts as functional, cell-based. In short, it runs like this: as §2
The subject of experiment [9] is Mus musculus. Kind of experiment: Antiinflammatory activity in C57BL/6 mouse assessed as inhibition of zymosan-induced IL6 production in cell-free supernatant of knee joint synovial washes at 10 mg/kg, ip administered 1 hr prior to zymosan challenge measured at 6 to 24 hrs by sandwich ELISA method. The class given is functional, organism-based. In short, it runs like this: as §1

In experiment [10] the test system is Mus musculus. Kind of experiment: Antiinflammatory activity in C57BL/6 mouse assessed as inhibition of zymosan-induced neutrophil migration in articular cavity at 10 mg/kg, ip administered 1 hr prior to zymosan challenge measured at 6 to 24 hrs. It counts as functional, organism-based. In short, it runs like this:
as §3

Experiment [11] relates to Mus musculus. As to the kind of experiment: Antiinflammatory activity in C57BL/6 mouse assessed as inhibition of zymosan-induced TNFalpha production in cell-free supernatant of knee joint synovial washes at 10 mg/kg, ip administered 1 hr prior to zymosan challenge measured at 6 to 24 hrs by sandwich ELISA method. It counts as functional, organism-based. In short, it runs like this:
as §1

Experiment [12] deals with Mus musculus. As to the kind of experiment: Antiinflammatory activity in C57BL/6 mouse assessed as inhibition of zymosan-induced IL-1beta production in cell-free supernatant of knee joint synovial washes at 10 mg/kg, ip administered 1 hr prior to zymosan challenge measured at 6 to 24 hrs by sandwich ELISA method. It counts as functional, organism-based. In a few lines: as §1

For experiment [13], the system named is Mus musculus. Kind of experiment: Antiinflammatory activity in C57BL/6 mouse assessed as inhibition of zymosan-induced bleeding in synovial tissue at 10 mg/kg, ip administered 1 hr prior to zymosan challenge measured at 6 to 24 hrs by hematoxylin and eosin staining-based optical microscopy. It counts as functional, organism-based. In a few lines: as §4

The subject of experiment [14] is Mus musculus. As to the kind of experiment: Antiinflammatory activity in C57BL/6 mouse assessed as inhibition of zymosan-induced mononuclear cells migration in articular cavity at 10 mg/kg, ip administered 1 hr prior to zymosan challenge measured at 6 to 24 hrs. The class given is functional, organism-based. In short, it runs like this:
as §3

Experiment [15] deals with Mus musculus. As to the kind of experiment: Antiinflammatory activity in C57BL/6 mouse assessed as inhibition of zymosan-induced arthritis score at 10 mg/kg, ip administered 1 hr prior to zymosan challenge measured at 6 to 24 hrs by hematoxylin and eosin staining-based optical microscopy. The class given is functional, organism-based. In a few lines: as §4
The test system of experiment [16] is Mus musculus. As to the kind of experiment: Antiinflammatory activity in C57BL/6 mouse assessed as inhibition of zymosan-induced synovial hyperplasia at 10 mg/kg, ip administered 1 hr prior to zymosan challenge measured at 6 to 24 hrs by hematoxylin and eosin staining-based optical microscopy. It counts as functional, organism-based. In short, it runs like this:
as §4

Experiment [17] concerns Mus musculus. Kind of experiment: Antiinflammatory activity in C57BL/6 mouse assessed as inhibition of zymosan-induced total leukocyte accumulation in articular cavity at 10 mg/kg, ip administered 1 hr prior to zymosan challenge measured at 6 to 24 hrs. It counts as functional, organism-based. In a few lines: as §3
The test system of experiment [18] is J774.A1. As to the kind of experiment: Antiinflammatory activity in mouse J774A.1 cells assessed as inhibition of zymosan and IFNgamma-induced COX2 expression at 1 uM preincubated for 1 hr followed by zymosan and IFNgamma addition measured after 24 hrs by Western blot analysis. It counts as functional, cell-based. In a few lines: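 J774A.1 cells in six-well plates pretreated 1 h (0.1−10 μM) before zymosan (10 μg per 10^5 cells) and/or IFN-γ (25 U/mL) for 24 h. Lysates (Tris/NaCl/MgCl2/0.5% NP40 with protease inhibitors); 30 μg protein run on 7.5% SDS-PAGE, transferred to PVDF, probed for COX-2, iNOS and α-tubulin.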
(In general: A western blot detects proteins with antibodies after separation by electrophoresis.)

Calls of active or inactive are those of the source. No cut-off for these calls is given here.

By inhibition in vivo is commonly meant the relative decrease from the control value, in per cent. As for `C[C@@H]1C[C@H]2[C@@H]3CCC4=CC(=O)C=C[C@]4(C)[C@@]3(F)[C@@H](O)C[C@]2(C)[C@@]1(O)C(=O)CO` [DEXAMETHASONE], the inhibition result in the experiment on Mus musculus [1], in the experiment on Neutrophil, in the experiment with J774.A1 [2], in the experiment with Mus musculus [3], with Mus musculus [6] and in the experiment with Mus musculus [7] was “Active” throughout. Besides, the inhibition result in the experiment with J774.A1 [8], with Mus musculus [9], with Mus musculus [10], in the experiment with Mus musculus [11], in the experiment on Mus musculus [12] and with Mus musculus [13] was “Active” each time. For the same molecule, the inhibition entry in the experiment with Mus musculus [14], in the experiment with Mus musculus [15], with Mus musculus [16], with Mus musculus [17] and in the experiment with J774.A1 [18] was “Active” in each case. Also, the inhibition in vivo at 10 mg/kg in the experiment with Mus musculus [4] worked out at 48%; in the experiment on Mus musculus [5], 42%.
